Source: ChEMBL document CHEMBL1122442, “Antifertility agents. 38. Effect of the side chain and its position on the activity of 3,4-diarylchromans” (1983)
Calls of active or inactive are those of the source. The calls are words filed in the database; no cut-off is given here.

What was measured:
[1] = species on record: Rattus norvegicus; test: Effective dose for antiimplantation activity in male albino rats; format: functional; conditions: in the assay text read “female” for “male”
Method in brief: (§1)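 Colony-bred adult female albino rats (150-170 g) mated with fertile coeval males; suspension in gum acacia given orally on days 1-7 postcoitum; positive only when implants were wholly absent from both uterine horns.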

[2] = target: T1, Estrogen receptor (Rattus norvegicus) (UniProt P06211+Q62986); test: Relative binding affinity for uterine cytosol 17-beta-estradiol receptor from immature rats; N-Nil; format: protein assay
Method in brief: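 Competitive binding against 17β-estradiol for uterine cytosol receptor from immature Charles Foster rats aged 21-25 days; dextran-coated charcoal removes unbound steroid; expressed as relative binding affinity.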

[3] = test system: Rattus norvegicus; test: Effective dose for antiimplantation activity in male albino rats at 2 mg/Kg;IN-Inactive; format: functional, organism-based; conditions: in the assay text read “female” for “male”; method in brief: as §1
[4] = target: T1, Estrogen receptor (Rattus norvegicus)
[5] = species on record: Rattus norvegicus; test: Effective dose for anti-implantation activity in male albino rats; Nil; format: functional, organism-based; conditions: in the assay text read “female” for “male”; method in brief: as §1
[6] = target: T1, Estrogen receptor (Rattus norvegicus); test: Effect on uterine weight gain in immature rats by subcutaneous dose; N-Nil; format: functional
Method in brief: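 Immature rats (25-30 g); dosed subcutaneously once daily for 3 days in 0.2 mL saline/propylene glycol (1:1, v/v); estrogenicity read as uterine weight gain.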

[7] = test system: Rattus norvegicus; test: Effective dose for anti-implantation activity in female albino rats at 10 mg/kg; A-Active
[8] = test system: Rattus norvegicus; test: Effective dose for anti-implantation activity in female albino rats at 10 mg/kg; IN-Inactive

Compound	ED100 [1]	ED100 [3]	also measured
CCN(CC)CCOc1ccc(C2c3ccc(OC)cc3OC(C)(C)C2c2ccccc2)cc1.Cl (centres undefined)	0.3 mg/kg/day	–	–
COc1ccc2c(c1)OC(C)(C)C(c1ccccc1)C2c1ccc(OCCN2CCCC2)cc1 (stereo in doubt; 2) [ORMELOXIFENE]	50 mg/kg/day	–	–
COc1ccc2c(c1)OC(C)(C)C(c1ccccc1)C2c1ccc(OCCCN2CCCC2)cc1.Cl (centres undefined)	0.3 mg/kg/day	–	–
COc1ccc2c(c1)OC(C)(C)C(c1ccccc1)=C2c1ccc(OCCN2CCCC2)cc1	5 mg/kg/day	–	–
COc1ccc2c(c1)OC(C)(C)C(c1ccc(OCCN3CCCC3)cc1)=C2c1ccccc1	–	inactive	relative binding affinity (RBA) [2]: inactive
COc1ccc2c(c1)OC(C)(C)C(c1ccccc1)C2c1ccc(O)cc1 (centres undefined)	–	–	Estrogenic effect [4]: 0.2; ED100 [5]: inactive
COc1ccc2c(c1)OC(C)(C)C(c1ccccc1)C2c1ccc(OCCN(C)C)cc1.Cl (centres undefined)	2 mg/kg/day	–	–
COc1ccc2c(c1)OC(C)(C)C(c1ccc(OCCN3CCCC3)cc1)C2c1ccccc1 (centres undefined)	2 mg/kg/day	inactive	Estrogenic effect [4]: 2.2; relative binding affinity (RBA) [2]: inactive
COc1ccc2c(c1)OC(C)(C)C(c1ccccc1)C2c1ccc(OCCN2CCCC2)cc1 (stereo in doubt; 1)	–	–	Estrogenic effect [4]: 0.56
COc1ccc2c(c1)OC(C)(C)C(c1ccccc1)C2c1cccc(OCCN2CCCC2)c1 (stereo in doubt; 22)	–	inactive	–
COc1ccc2c(c1)OC(C)(C)C(c1ccccc1)C2c1ccc(OCCN2CCCC2)cc1 (stereo in doubt; 2)	–	–	Estrogenic effect [6]: inactive
COc1ccc2c(c1)OC(C)(C)C(c1ccc(O)cc1)=C2c1ccccc1	–	inactive	ED100 [7]: Active
COc1ccc2c(c1)OC(C)(C)C(c1ccccc1)=C2c1ccccc1OCCN1CCCC1	–	–	ED100 [8]: inactive; relative binding affinity (RBA) [2]: inactive
CC1(C)Oc2cc(O)ccc2C(c2ccc(OCCN3CCCC3)cc2)C1c1ccccc1 (centres undefined)	0.25 mg/kg/day	–	Estrogenic effect [4]: 11.8
COc1ccc2c(c1)OC(C)(C)C(c1ccccc1)C2c1cccc(OCCN2CCCC2)c1 (stereo in doubt; 11)	–	inactive	–
COc1ccc2c(c1)OC(C)(C)C(c1ccc(O)cc1)C2c1ccccc1 (stereo in doubt; 31)	–	–	ED100 [8]: inactive
COc1ccc2c(c1)OC(C)(C)C(c1ccccc1)C2c1ccc(OCCN2CCCC2)cc1 (stereo in doubt; 1) [ORMELOXIFENE]	0.25 mg/kg/day	–	–
COc1ccc2c(c1)OC(C)(C)C(c1ccc(O)cc1)C2c1ccccc1 (stereo in doubt; 33)	1 mg/kg/day	–	–
COc1ccc2c(c1)OC(C)(C)C(c1ccccc1)C2c1ccccc1OCCN1CCCC1 (centres undefined)	–	inactive	relative binding affinity (RBA) [2]: inactive
COc1ccc2c(c1)OC(C)(C)C(c1ccccc1)=C2c1cccc(OCCN2CCCC2)c1.Cl	1 mg/kg/day	–	–
